# Bioassay records: PubChem, several laboratories
# Shown are actives, neighbours in structure and some others; about 2% of the full set was active somewhere.
# XBP1 UPR activ = activators of adaptive arm of unfolded protein response (XBP1) | CHO-XBP1 luciferase reporter, IRE1-XBP1 UPR activation, luminescence; percent of tunicamycin response, DMSO as zero | hit rate 0.33% among 330,000 | activation, % at 20 µM;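 active = versus positive control, 20 µM dose yields 30% or more activation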;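 also: 100% = tunicamycin at 10 µg/mL and 0% = DMSO only wells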
#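 assay system = CHO-XBP1 luciferase reporter cells | amount = 1000 cells/well | buffer or medium = F12 plus 10% FBS | compound dosing = single point, 20 µM final compound, 1% DMSO | incubation = 16-18 h cell attachment at 37 °C, then 6 h compound exposure | detection = Steady-Glo luminescence read | controls = tunicamycin 10 µg/mL and vehicle-only wells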
# CHOP UPR activ = activators of apoptotic arm of unfolded protein response (CHOP); hit rate 0.34% among 330,000; CHO-CHOP luciferase reporter, UPR activation, luminescence; percent of tunicamycin response over DMSO baseline; activation, % at 10 µM; AID 449763;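 active = at 10 µM dose, activation of 40% or more, normalized to positive control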;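 also: 100% = tunicamycin at 10 µg/mL and 0% = DMSO alone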
#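 System: CHO-CHOP luciferase reporter cell line; amount: 500 cells/well; buffer or medium: F12 medium containing 10% fetal bovine serum; incubation: 6 h compound exposure at 37 °C after overnight seeding; measured by: luciferase luminescence after 10 min with Steady-Glo reagent; evaluation: % reporter activation, DMSO baseline versus tunicamycin full activation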
# MC4R antag cAMP = human MC4R antagonism in cAMP assay; P32245; MC4R-expressing cells, MTII-stimulated cAMP, LANCE TR-FRET; inhibition, % at 6.5 µM; hit rate 0.48% among 360,000; AID 540295;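 active = inhibition above its plate's cutoff, the mean of tested wells on that plate plus 3 SD, cut at about 29% in these data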;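 also: 0% = Melanotan II alone and 100% = Melanotan II plus saturating MCL0020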
# Target sequence (P32245 whole entry, looked up): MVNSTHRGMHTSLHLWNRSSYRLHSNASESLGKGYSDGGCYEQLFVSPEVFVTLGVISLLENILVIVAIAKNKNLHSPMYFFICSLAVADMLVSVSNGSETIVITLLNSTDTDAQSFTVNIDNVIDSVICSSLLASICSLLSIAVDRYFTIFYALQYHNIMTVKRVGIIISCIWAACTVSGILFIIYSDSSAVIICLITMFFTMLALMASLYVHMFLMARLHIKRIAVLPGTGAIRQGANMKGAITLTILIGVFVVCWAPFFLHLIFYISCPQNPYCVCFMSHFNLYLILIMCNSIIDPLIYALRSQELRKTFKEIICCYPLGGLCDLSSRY
#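 System – human MC4R-expressing U2OS cells · Also added – Melanotan II · Dosing – one concentration, 6.5 µM nominal · Timing – 30-min compound, 1-h challenge, 1-h detection, room temperature · Measured by – Eu-cAMP/anti-cAMP TR-FRET, emission 671 nm · Replicates – singlicate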
# Bfl-1 A1 inh = inhibitors of the anti-apoptotic protein A1, read as caspase activation. MEF A1-2A-BIM cells, Caspase-Glo 3/7 luminescence, 3 h; percent of clofoctol response, vehicle zero. caspase activation, % (test concentration not listed). AID 2462. hit rate 0.066% among 330,000;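 active = over half of replicate activation scores above 10%, or exactly half above 10 with the replicate mean above 10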
# MC4R ag barr = human MC4R agonism via beta-arrestin | P32245 | U2OS MC4R beta-arrestin complementation, luminescence; percent of melanotan II response, DMSO zero | activation, % at 8.9 µM | hit rate 0.98% among 360,000;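 active = activation above a per-plate cutoff, the mean activation of sample wells on that plate plus 3 SD, cut at about 8% in these data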
# * hit, by the source's call; u = inconclusive; x = no result given.
SMILES,XBP1 UPR activ,CHOP UPR activ,MC4R antag cAMP,Bfl-1 A1 inh,MC4R ag barr
Cc1cc(F)cc(-c2cc(C(=O)NCc3ccccn3)[nH]n2)c1,x,x,5,x,0
COC(=O)Cn1c(=NC(=O)c2nc3ccccc3s2)sc2cc(S(C)(=O)=O)ccc21,42*,2,x,0,x
Cc1ccc(CNC(=O)C2(C)CCN2C(=O)Cc2ccc(-c3ccccc3)cc2)cc1 (centres undefined),x,x,13,x,0
Cc1ccc(-n2nnnc2-c2nc3ccccc3s2)cc1,2,-1,12,u,8.7*
CC[C@@H](C(=O)[C@@H](C)[C@@H](O)[C@H](C)CCc1ccc(C)c(O)c1C(=O)O)[C@H]1O[C@](CC)([C@H]2CC[C@](O)(CC)[C@H](C)O2)C[C@@H]1C,-3,12,6,1,89*
COc1ccc(C(=O)NNC2=Nc3cccc4cccc2c34)cc1,4,2,-5,0,9.0*
COc1ccc(-n2cnc3c(N)nc(N)nc32)cc1,x,x,-1,x,-3
COc1ccc2[nH]c(O)c(N=NC(=O)c3ccc(NS(=O)(=O)c4cccs4)cc3)c2c1,1,7,9,-2,9.0*
CN(C)CCNC(=O)c1cc2c(s1)-c1ccc(Cl)cc1SC2,-5,22,-1,1,11*
Cc1cccc(OCCCC(=O)Nc2ccc(N3CCCCC3)cc2)c1,-2,0,5,0,11*
CNC(=O)c1cc2cc(Cc3ccccc3Cl)ccc2oc1=O,0,0,6,0,1
CCN(c1ccc(OC)cc1)S(=O)(=O)N1CCCC(C(=O)NCc2ccc(OC(C)C)cc2)C1 (centres undefined),x,x,8,x,1
Cc1cc(C)c(S(=O)(=O)/N=C2/C=C(Sc3ncn[nH]3)C(=O)c3ccccc32)cc1C,x,x,62*,0,-4
CCOC(=O)c1ccc(NC(=O)CCc2nc(-c3ccc(C)cc3)no2)cc1,3,0,14,2,9.7*
Cc1ccc(F)c(S(=O)(=O)NC(=O)C2(C)CCN2C(=O)C/C=C/c2ccccc2)c1 (centres undefined),x,x,-4,x,0
Cc1ccc(/C=C2\SC(=S)N(CCC(=O)NNC(=O)c3ccccc3O)C2=O)cc1,4,2,0,0,0
COC(=O)Cn1c(=NC(=O)c2sc3ccccc3c2Cl)sc2cc(S(N)(=O)=O)ccc21,-1,4,1,0,4
CCOC(=O)C1(CCCc2ccccc2)CCN(C2CCSCC2)CC1,x,x,1,x,9.2*
Cc1cc(C)cc(NC(=S)N2CCC(c3nc4ccccc4s3)CC2)c1,-3,1,-4,0,8.5*
Cc1ccc(OCC(=O)NN=C2c3ccccc3-c3ccccc32)cc1,6,0,-4,1,8.6*
Cc1ccc(C)c(NS(=O)(=O)c2ccc3c(c2)Cc2cc(S(=O)(=O)Nc4cc(C)ccc4C)ccc2-3)c1,x,x,9,0,8.8*
CS(=O)(=O)c1sc(C#N)c2c1C(=O)CC(c1ccccc1)C2 (centres undefined),-11,-11,33*,57*,-2
CN1C(=O)/C(=C/c2ccc(C(=O)Nc3ccc(O)cc3C(=O)O)cc2)SC1=S,-3,0,10,-1,-3
NC(c1csc(Nc2ccc(C(F)(F)F)cn2)n1)C1CCCCC1 (centres undefined),x,x,3,x,8.9*
CCN(CC)S(=O)(=O)c1ccc(-c2nnc(SCc3nnc(-c4ccccc4)o3)o2)cc1,1,-1,4,0,8.4*
SMILES,XBP1 UPR activ,CHOP UPR activ,MC4R antag cAMP,Bfl-1 A1 inh,MC4R ag barr
COc1c(Cl)cc(Cl)cc1C(=O)Nc1ccc(NC(=O)c2cccs2)cc1,-3,0,22,-1,9.7*
CCNC(=O)C1(C)CCCN(Cc2noc(-c3c(C)noc3C)n2)C1 (centres undefined),x,x,4,x,-1
COc1cccc(NC(=O)Nc2nnc([C@H]3C[C@H](O)[C@@H](CO)O3)s2)c1,x,x,9,x,0
COC(=O)CC1C(=O)NCCN1C(=S)Nc1ccccc1 (centres undefined),2,1,7,0,-3
OC1CCN(c2cc(-c3ccccc3)nc3cc(-c4ccc(F)cc4)nn23)CC1,0,3,2,1,0
Cc1nnnn1/C(=C\c1ccccc1)C(=O)OCC(=O)Nc1cccc(S(=O)(=O)N(C)C)c1,-5,7,12,2,-2
N#CC(CC(=O)OCc1ccccc1)NC(=O)OCc1ccccc1 (centres undefined),x,x,10,x,-2
CC(OC(=O)Cc1ccsc1)C(=O)Nc1ccc(C(N)=O)cc1 (centres undefined),-1,1,6,x,2
CC(C)C(C(=O)NCC1CCCO1)N(C(=O)CNS(=O)(=O)c1ccc(F)cc1)C1CCCCC1 (centres undefined),-1,1,18,0,0
CC1(C)ON=C(c2cccc(F)c2)NC1=O,x,x,13,x,0
Cc1cc(C(=O)Nc2sc3c(c2C#N)CCC(C)C3)cs1 (centres undefined),2,2,1,-2,8.3*
Cc1ccc(C2(C)NC(=O)N(CC(=O)Nc3c(C)n(C)n(-c4ccccc4)c3=O)C2=O)cc1 (centres undefined),0,2,5,-1,-1
COC(=O)C1=C(C)N(Cc2ccccc2)C(=NCc2cccc(C(F)(F)F)c2)N[C@H]1c1cccc(C(F)(F)F)c1,-7,35,8,0,21*
CC1C(=O)N(Cc2cn(Cc3ccco3)nn2)CCS(=O)(=O)N1Cc1ccc(-c2ccc(Cl)cc2)cc1 (centres undefined),x,x,-2,x,-2
O=Nc1c(O)n(Cc2c(Cl)cccc2Cl)c2ccccc12,0,0,0,1,8.4*
CN(C)CCCN(C(=O)c1ccc2c(c1)CCCC2)c1nc2cc3c(cc2s1)OCO3,1,2,-4,2,8.6*
CCOc1ccc(Oc2ccc(NS(=O)(=O)c3ccc(CCC(=O)O)cc3)cc2)cc1,x,x,-1,x,-3
COc1ccc(CNC(=O)COC(=O)/C=C/c2cccc(Cl)c2)cc1,-2,0,12,-1,8.3*
C#CCOCCOCCOCCNc1nc(N2CCN(C(=O)CCCCCCCCCCNC(=O)[C@H](CCCCN)n3cc(CCO)nn3)CC2)nc(N2CCN(C(=O)CCCCCCCCCCNC(=O)[C@H](CCCN=C(N)N)n3cc(C[C@@H](C)CC)nn3)CC2)n1,1,-2,78*,0,-2
C[C@H]1O[C@@H](O[C@H]2[C@@H](O)C[C@H](O[C@H]3[C@@H](O)C[C@H](O[C@H]4CC[C@@]5(C)[C@H](CC[C@@H]6[C@@H]5C[C@@H](O)[C@]5(C)[C@@H](C7=CC(=O)OC7)CC[C@]65O)C4)O[C@@H]3C)O[C@@H]2C)C[C@H](O)[C@@H]1O,-9,-2,7,0,39*
O=C(N/N=C/c1ccc(OC(=O)c2ccccc2Br)cc1)c1ccccn1,0,7,-4,1,8.9*
CCOc1ccc(-n2nnnc2-c2nc3ccccc3s2)cc1,7,1,0,0,1
CC1CCN(CC(=O)Nc2ccccc2-c2ccccc2)CC1,1,0,0,0,0
Cc1cc(-c2ccc(Cl)cc2)oc(=O)c1NC(=O)c1ccccc1,-3,2,0,1,0
